# Target: human TRPV1 (Homo sapiens, UniProt Q8NER1)
# Experiment: 45Ca2+ uptake assay, antagonism of capsaicin
# Type: cell-based
# Details: not given
# Sequence of human TRPV1 (Q8NER1 whole entry): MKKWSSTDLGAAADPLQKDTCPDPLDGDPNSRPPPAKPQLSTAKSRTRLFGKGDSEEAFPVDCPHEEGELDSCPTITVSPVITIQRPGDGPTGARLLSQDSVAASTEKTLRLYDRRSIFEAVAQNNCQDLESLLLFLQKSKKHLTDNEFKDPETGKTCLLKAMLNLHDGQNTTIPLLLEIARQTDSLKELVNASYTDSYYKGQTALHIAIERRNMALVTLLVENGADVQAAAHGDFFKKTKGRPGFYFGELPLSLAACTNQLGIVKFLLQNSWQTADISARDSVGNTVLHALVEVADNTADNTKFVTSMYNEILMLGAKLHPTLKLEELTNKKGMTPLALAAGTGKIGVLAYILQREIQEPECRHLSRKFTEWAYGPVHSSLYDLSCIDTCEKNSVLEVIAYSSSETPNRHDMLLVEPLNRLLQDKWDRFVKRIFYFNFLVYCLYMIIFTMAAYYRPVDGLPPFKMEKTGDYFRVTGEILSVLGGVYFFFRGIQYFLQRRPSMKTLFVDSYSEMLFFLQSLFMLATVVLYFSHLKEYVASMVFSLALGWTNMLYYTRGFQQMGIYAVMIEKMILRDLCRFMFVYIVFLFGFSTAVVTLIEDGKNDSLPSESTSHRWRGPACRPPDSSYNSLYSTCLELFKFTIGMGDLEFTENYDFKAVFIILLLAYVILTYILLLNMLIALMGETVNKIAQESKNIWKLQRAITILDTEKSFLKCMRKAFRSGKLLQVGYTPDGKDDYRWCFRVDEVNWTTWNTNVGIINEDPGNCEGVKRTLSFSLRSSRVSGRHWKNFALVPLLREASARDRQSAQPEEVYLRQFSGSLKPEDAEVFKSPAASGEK
row,SMILES,Ki [nM]
1,"CN(C)C1(Cc2ccccc2)CCN(c2cc(C(F)(F)F)ccc2CNC(=O)Nc2ccc3cccnc3c2)CC1 [compound 44, 1-(2-(4-Benzyl-4-(dimethylamino)piperidin-1-yl)-4-(trifluoromethyl)benzyl)-3-(quinolin-7-yl)urea]",42
2,"CN(C)C1(Cc2ccccc2)CCN(c2cc(C(F)(F)F)ccc2CNC(=O)Nc2ccc3c(c2)OCC3)CC1 [compound 33, 1-(2-(4-Benzyl-4-(dimethylamino)piperidin-1-yl)-4-(trifluoromethyl)benzyl)-3-(2,3-dihydrobenzofuran-6-yl)urea]",31.3
3,"CN(C)C1(Cc2ccccc2)CCN(c2cc(C(F)(F)F)ccc2CNC(=O)Nc2cccc3ccncc23)CC1 [compound 47, 1-(2-(4-Benzyl-4-(dimethylamino)piperidin-1-yl)-4-(trifluoromethyl)benzyl)-3-(isoquinolin-8-yl)urea]",18.7
4,"CN(C)C1(Cc2ccccc2)CCN(c2cc(C(F)(F)F)ccc2CNC(=O)Nc2ccc(CO)c(F)c2)CC1 [compound 23, 1-(2-(4-Benzyl-4-(dimethylamino)piperidin-1-yl)-4-(trifluoromethyl)benzyl)-3-(3-fluoro-4-(hydroxymethyl)phenyl)urea]",81
5,"CC(C(=O)NCc1ccc(C(F)(F)F)cc1N1CCC(Cc2ccccc2)(N(C)C)CC1)c1ccc(NS(C)(=O)=O)c(F)c1 (centres unmarked) [compound 11, N-(2-(4-Benzyl-4-(dimethylamino)piperidin-1-yl)-4-(trifluoromethyl)benzyl)-2-(3-fluoro-4-(methylsulfonamido)phenyl)propanamide]",8.2
6,"CN(C)C1(Cc2ccccc2)CCN(c2cc(C(F)(F)F)ccc2CNC(=O)Nc2ccc(CNS(C)(=O)=O)c(F)c2)CC1 [compound 15, N-(4-(3-(2-(4-Benzyl-4-(dimethylamino)piperidin-1-yl)-4-(trifluoromethyl)benzyl)-ureido)-2-fluorobenzyl)methanesulfonamide]",25
7,"CN(C)C1(Cc2ccccc2)CCN(c2cc(C(F)(F)F)ccc2CNC(=O)Nc2ccc3ccncc3c2)CC1 [compound 45, 1-(2-(4-Benzyl-4-(dimethylamino)piperidin-1-yl)-4-(trifluoromethyl)benzyl)-3-(isoquinolin-7-yl)urea]",56.1
8,"CN(C)C1(Cc2ccccc2)CCN(c2cc(C(F)(F)F)ccc2CNC(=O)Nc2ccc3cnccc3c2)CC1 [compound 46, 1-(2-(4-Benzyl-4-(dimethylamino)piperidin-1-yl)-4-(trifluoromethyl)benzyl)-3-(isoquinolin-6-yl)urea]",156
9,"CN(C)C1(Cc2ccccc2)CCN(c2cc(C(F)(F)F)ccc2CNC(=O)Nc2cccc3cnccc23)CC1 [compound 48, 1-(2-(4-Benzyl-4-(dimethylamino)piperidin-1-yl)-4-(trifluoromethyl)benzyl)-3-(isoquinolin-5-yl)urea]",8.8
10,"CN(C)C1(Cc2ccccc2)CCN(c2cc(C(F)(F)F)ccc2CNC(=O)NCc2ccc(NS(C)(=O)=O)c(F)c2)CC1 [compound 17, N-(4-((3-(2-(4-Benzyl-4-(dimethylamino)piperidin-1-yl)-4-(trifluoromethyl)benzyl)-ureido)-methyl)-2-fluorophenyl)methanesulfonamide]",85.9
11,"CC1CCN(c2nc(C(F)(F)F)ccc2CNC(=O)[C@@H](C)c2ccc(NS(C)(=O)=O)c(F)c2)CC1 [compound 1, reference compound]",2.22
12,"CN(C)C1(Cc2ccccc2)CCN(c2cc(C(F)(F)F)ccc2CNC(=O)Nc2cccc3[nH]c(=O)ccc23)CC1 [compound 35, 1-(2-(4-Benzyl-4-(dimethylamino)piperidin-1-yl)-4-(trifluoromethyl)benzyl)-3-(2-oxo-1,2-dihydroquinolin-5-yl)urea]",30.6

# Target: mu-opioid receptor (MOR) (Homo sapiens, UniProt P35372)
# Experiment: MOR binding competition assay with [3H]DAMGO
# Details: MOR binding Ki relative to morphine
# Sequence of mu-opioid receptor (MOR) (P35372 whole entry, species assumed): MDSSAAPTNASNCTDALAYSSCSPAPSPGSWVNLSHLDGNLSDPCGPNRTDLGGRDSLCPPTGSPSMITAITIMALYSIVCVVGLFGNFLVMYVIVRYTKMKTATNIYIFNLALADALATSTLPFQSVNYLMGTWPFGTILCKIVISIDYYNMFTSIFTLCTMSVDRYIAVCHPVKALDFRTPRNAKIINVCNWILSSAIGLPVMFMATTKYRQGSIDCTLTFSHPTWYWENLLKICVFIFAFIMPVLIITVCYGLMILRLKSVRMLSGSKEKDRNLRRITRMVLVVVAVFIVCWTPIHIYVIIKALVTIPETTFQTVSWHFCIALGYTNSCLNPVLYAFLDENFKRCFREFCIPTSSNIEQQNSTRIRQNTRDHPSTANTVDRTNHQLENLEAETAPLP
row,SMILES,fold less potent than morphine (MOR Ki) [fold]
1,"CN(C)C1(Cc2ccccc2)CCN(c2cc(C(F)(F)F)ccc2CNC(=O)Nc2cccc3ncccc23)CC1 [compound 49, 1-(2-(4-Benzyl-4-(dimethylamino)piperidin-1-yl)-4-(trifluoromethyl)benzyl)-3-(quinolin-5-yl)urea]",5

# System: ICR mice
# Experiment: Formalin test
# Type: in vivo, mouse
# Details: 40 mg/kg i.p., formalin assay phase 2
# Outline: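 Male ICR mice (20-25 g, groups of 6-8) were housed at 22 ± 2 °C and 50 ± 5% humidity and acclimated to the chamber for at least 5 min. Test compound was given i.p. 30 min before 20 μL of 2% formalin in 0.9% saline was injected into the dorsal right hindpaw. Licking/biting time (s) was summed per 5-min block over 30 min: early phase 0-5 min, late phase 20-30 min.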
row,SMILES,inhibition of pain behavior in phase 2
1,"CN(C)C1(Cc2ccccc2)CCN(c2cc(C(F)(F)F)ccc2CNC(=O)Nc2cccc3ncccc23)CC1 [compound 49, 1-(2-(4-Benzyl-4-(dimethylamino)piperidin-1-yl)-4-(trifluoromethyl)benzyl)-3-(quinolin-5-yl)urea]",completely
